Screens (PubChem BioAssay)
S100A4 MyoIIA: inhibitors of S100A4-myosin IIA peptide binding, primary screen, biochemical, fluorescence polarization, TAMRA-MyoIIA peptide. AID 652163, 2013. 0.14% of 360,000 active. Protein S100-A4 (Homo sapiens), P26447. inhibition, % at 10.7 µM;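 active = mean inhibition of at least 70% across replicates, with every replicate also reaching that level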
Target sequence (P26447 whole entry, looked up): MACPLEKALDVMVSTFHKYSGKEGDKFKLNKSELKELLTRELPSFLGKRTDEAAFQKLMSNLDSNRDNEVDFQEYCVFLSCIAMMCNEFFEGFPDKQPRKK
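Compound dosing: one dose per compound; test system: human S100A4 monomer with TAMRA-labelled myosin IIA peptide; probe or stimulus: TAMRA-labelled myosin IIA heavy-chain peptide probe, 5 nM; medium: HEPES buffer with Ca2+, pH 7.2; schedule: 5 min incubation before reading; benchmarks: neutral control DMSO, positive control TFP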
Env fusion inh: inhibitors of HIV-1 Env-driven cell-cell fusion, primary screen, HeLa-JRFL effector, CEM21 target cells, luciferase; inhibition, % at 12.3 µM; 1.1% of 360,000 active;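 active = mean replicate inhibition score of at least 50 and every replicate individually at or above 50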;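 note: 0% = plate neutral controls and 100% = maraviroc near 300 nM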
E-selectin induc: E-selectin induction in HUVECs, primary screen, imaging, HUVEC, immunofluorescence imaging, single point. P16581. normalized: neutral wells 0, TNF-alpha wells 100. activation, % at 7.58 µM. 0.37% of 260,000 active;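 active = mean E-selectin-positive cell signal at least 10% of the positive control, reached in at least 60% of replicates, without over 20% cell loss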
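System: HUVEC, human umbilical vein endothelial cells; quantity: 3,000 cells/well; buffer or medium: EGM-2 medium, gelatin-coated wells; dosing: single-point compound dose; detection: immunofluorescence imaging; evaluation: % PE-positive cells; benchmarks: TNF-alpha, DMSO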
FGF22 binding-1: binders of human FGF22 protein, primary screen, FGF22 synaptogenesis inhibitor project, biophysical, thermal shift, single point | Fibroblast growth factor 22 (Homo sapiens), Q9HCT0 | recombinant FGF22 thermal shift, SYPRO orange fluorescence; percent of sucrose octasulfate shift, DMSO zero | activity (Tm shift, normalised), % at 9.99 µM | 1.5% of 340,000 active;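 active = mean Tm shift, scaled 0 neutral to 100 positive control, at about 1.3% or above, every replicate too, limit read from the data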
Target sequence (Q9HCT0 whole entry, looked up): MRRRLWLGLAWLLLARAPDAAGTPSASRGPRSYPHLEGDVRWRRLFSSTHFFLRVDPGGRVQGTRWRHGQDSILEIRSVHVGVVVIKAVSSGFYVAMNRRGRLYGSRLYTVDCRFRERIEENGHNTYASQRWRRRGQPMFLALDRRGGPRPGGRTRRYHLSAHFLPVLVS
CFTR F508del cor: F508del CFTR correction, initial screen, CFBE line, single point; CFBE cells, YFP halide quenching; stimulated with forskolin plus potentiator P3; % fluorescence drop versus neutral controls; activity (quench increase), % at 7.58 µM; 0.36% of 350,000 active; AID 720511, 2013;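 active = mean added fluorescence quench of at least 8% versus neutral control, with both replicates also reaching 8%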;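 note: cells transiently co-express mutant CFTR-F508del with the halide-sensitive YFP; corrector assay measuring rescue of mutant channel to the surface after 24 h compound exposure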
FGF22 binding-2: binders of human FGF22 protein, dose response, FGF22 synaptogenesis inhibitor project, biophysical, thermal shift, cherry-pick retest; recombinant FGF22 thermal shift, SYPRO orange fluorescence; shares compounds with FGF22 binding-1; AID 720646, 2013; 2% of 1,000 active; thermal shift activity, °C (ΔTm) at 38 µM;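 active = fitted rise in melting shift crosses a set limit at or below the top valid dose tested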
FGF22 TSA DP: binders of human FGF22 protein, dose response, FGF22 synaptogenesis inhibitor project, biophysical, thermal shift, dry powder; shares compounds with FGF22 binding-1; Thermal shift assay, SYPRO orange, melting temperature shift; Tm shift (activity), % at 38 µM; 50 tested, under 10 active; AID 743017, 2013;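 active = compounds whose fitted dose curve of melting temperature shift rises past a set threshold within the tested doses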
TSA no protein: compound-only thermal shift signal without protein, dose response, artefact control for FGF22 binder project, biochemical, cherry-picked samples, RT-PCR instrument; 2% of 1,000 active; AC50, µM (top dose mostly 38 µM); shares compounds with FGF22 binding-1; compound-only SYPRO orange thermal shift counter-screen, no protein;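 active = rising signal whose fitted curve reaches the 0.54 level within the top valid dose, showing a melting point, actives reach about 13 µM in these data; inactive = the rest, including activity in the opposite direction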; note: value is where the raw curve crosses a fixed level and not half-maximal
Numbers without * were called inactive; i = inactive; ? = inconclusive; · = no result given; [ ] = dose if it differs, or a comment. Only some compounds are listed: those with a hit (about 2.7% of all), similar ones and a draw of the others.

SMILES	S100A4 MyoIIA	Env fusion inh	E-selectin induc	FGF22 binding-1	CFTR F508del cor	FGF22 binding-2	TSA no protein	others
CCn1c(O)c(C=NCc2ccccc2)sc1=S	8.9	1.4	·	2.9*	0.4	0.112	i
O=S(=O)(CCn1cccc1)CCn1cccc1	·	-37.1	·	·	·	·	·
CC(=O)c1c(C)[nH]c(C(=O)Nc2cc(F)ccc2C)c1C	-4.1	?	·	43.1*	-2.7	·	·
Cc1ccccc1NCC(=O)N/N=C\C=C\c1cccc([N+](=O)[O-])c1	-5.0	18.8	0.2	1.5*	0.8	-0.104	i
O=C(Nc1cccc(O)c1)c1cnn2cccnc12	3.1	·	·	0.3	-1.5	·	·
COc1ccc(S(=O)(=O)Nc2cc3c4c(c2)CC(=O)N4CCC3)cc1OC	-2.3	-29.3	0.0	-0.4	0.8	·	·
COc1ccc(S(=O)(=O)N[C@@H]2C=C[C@H](CC(=O)NCCc3ccccc3)O[C@@H]2CO)cc1	-5.2	-16.8[16.7 µM]	0.9	1.4*	-0.6	0.093[42 µM]	i
O=C(NC(=S)Nc1cccc2[nH]ncc12)c1ccccc1	0.7	4.0	3.6	0.2	-1.8	·	·
COc1ccc(NC(=O)/C=C/C(=O)O)c([N+](=O)[O-])c1	-4.1	-13.1	9.2	2.2*	0.2	-0.135	i
O=S(=O)(c1ccccc1)c1nc(-c2ccco2)oc1Nc1ccccc1	-1.4	15.8	0.4	0.0	·	·	·
O=C(O)c1ccccc1Nc1ccccc1C(=O)O	-3.0	·	·	0.0	-1.8	·	·
Nc1nonc1-n1nnc(C(=O)N/N=C/c2cccnc2)c1CSc1ccc(Cl)cc1	0.3	7.3	·	2.7*	1.5	-0.012	i
CC(C)CCNC(=O)c1onc(CSc2ccc(F)c(F)c2)c1C(=O)NCCC(C)C	-0.3	26.3	0.0	-0.1	-0.6	·	·
Cc1noc(C)c1NC(=O)Nc1ccc2c(c1)CC(=O)N([C@@H](C)CO)C[C@H](C)[C@@H](CN(C)Cc1ccc3c(c1)OCO3)O2	-10.9	-12.1[16.7 µM]	0.2	1.5*	-0.8	0.127	i
C/C(=N\NC(=O)c1nnn(-c2nonc2N)c1CSc1ccc(C)cc1)c1cccnc1	-1.3	7.4	0.6	1.7*	-3.2	-0.024	i
C[C@H](CO)N1C[C@H](C)[C@H](CN(C)C)Oc2ccc(NC(=O)NC3CCCCC3)cc2CC1=O	5.9	·	0.0	2.0*	-4.9	0.097[42 µM]	i
NC(Cc1ccc(C(F)(F)F)cc1)c1csc(NC(=O)NCCc2ccccc2)n1 (stereo not given)	-2.1	65.8*	-0.1	0.1	-2.0	·	·
COc1ccc(S(=O)(=O)Nc2cc3c4c(c2)CCN4C(=O)CC3)cc1OC	3.1	-18.2	6.6	11.7*	0.0	-0.008	i
COCC(=O)Nc1ccc2c(c1)C(=O)N(C)C[C@H](OC)[C@@H](C)CN[C@@H](C)CO2	·	12.8[16.7 µM]	0.2	·	4.1	·	·
NS(=O)(=O)c1ccc(CNc2ncnc3sccc23)cc1	-2.0	-8.2	·	0.0	1.0	·	·
O=[N+]([O-])c1ccc(N/N=C/c2ccc[nH]2)cc1	-15.5	-24.4	0.4	3.1*	·	0.23	i
CN(C)CCN1C(=O)C2C3C=CC(C3)C2C1=O (stereo not given)	-2.9	-8.7	-0.9	14.8*	·	-0.047	i
Cc1cc(C(=O)N/N=C/c2c[nH]c3ccccc23)cs1	0.1	7.7	1.9	2.7*	·	·	i	FGF22 TSA DP=0.1
COc1ccc(-c2cnc3c(c2)C(=O)N([C@@H](C)CO)C[C@@H](C)[C@@H](CN(C)C(=O)NC2CCCC2)O3)cc1	-5.9	-3.2[16.7 µM]	5.0	0.0	-0.5	·	·
C[C@@H]1CN([C@H](C)CO)C(=O)c2cc(NS(C)(=O)=O)ccc2O[C@@H](C)CCCCO[C@H]1CN(C)Cc1ccncc1	-0.2	-15.3[16.7 µM]	-0.2	1.7*	-1.4	-0.013[42 µM]	i
SMILES	S100A4 MyoIIA	Env fusion inh	E-selectin induc	FGF22 binding-1	CFTR F508del cor	FGF22 binding-2	TSA no protein	others
COc1ccc2c3c([nH]c2c1)[C@H](CO)N(C(=O)Nc1ccccc1F)CC31CN(C(C)=O)C1	-4.0	·	-0.3	-0.2	-1.1	·	·
CN(CCC#N)C(=O)COC(=O)C1c2ccccc2Oc2ccccc21	-0.8	8.1	-0.2	-0.4	0.5	·	·
CCNC(=O)N(CC)C[C@H]1N[C@@](C)(C(=O)OC)[C@H]2C(=O)N(Cc3ccccc3)C(=O)[C@@H]12	2.7	-58.8	·	0.1	-0.4	·	·
c1ccc(CNc2nc(-c3ccccc3)nc3ccccc23)cc1	-1.2	16.3	·	0.1	2.5	·	·
O=C(Nc1ccc(Cl)cc1)N1C[C@@H]2[C@H](c3ccccc31)[C@H](CO)N2C(=O)C1CC1	6.7	·	-0.3	3.4*	0.1	0.09	i
O=C(C[C@H]1CC[C@@H]2[C@H](COC[C@H](O)CN2C(=O)c2ccc(F)cc2)O1)NCc1cccc(F)c1	-24.6	·	0.0	0.7	-0.8	·	·
CC(C)NC(=O)Nc1ccc2c(c1)CC(=O)N([C@H](C)CO)C[C@H](C)[C@@H](CN(C)S(=O)(=O)c1ccc(F)cc1)O2	·	·	-2.5	·	-1.9	·	·
OC(COc1ccc2c(c1)OCO2)CN1CCN(c2ccccc2)CC1 (stereo not given)	1.3	13.5	·	0.4	-3.9	·	·
O=c1c2ccccc2[nH]c2ccc(F)cc12	-1.2	-18.6	·	1.5*	·	-0.051	i
COc1ccc2c3c([nH]c2c1)[C@H](CO)N(C(=O)Nc1ccc(F)cc1)CC31CCN(S(=O)(=O)c2cccs2)CC1	5.9	·	0.3	16.2*	4.1	0.032[42 µM]	i
O=C(C[C@@H]1C[C@H]2c3cc(NS(=O)(=O)c4ccc(F)cc4)ccc3O[C@H]2[C@@H](CO)O1)NCc1cc(F)ccc1F	-4.0	·	-0.5	0.0	1.3	·	·
